Measurements taken from ChEMBL document CHEMBL4359893, “Synthesis, structure-activity relationship and trypanocidal activity of pyrazole-imidazoline and new pyrazole-tetrahydropyrimidine hybrids as promising chemotherapeutic agents for Chagas disease” (Eur J Med Chem, 2019).

Assays:
[1] = system: Trypanosoma cruzi; assay: Trypanocidal activity against luciferase expressing Trypanosoma cruzi Dm28c trypomastigotes isolated from infected Vero cells assessed as reduction in parasite viability after 24 hrs by luciferase-luminescence assay; type: functional, organism-based
How it was run: (§1)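 Trypomastigotes at 1 × 10⁶ parasites/well treated 24 h at 37 °C with 0.41–100 µM compound. Y strain viability read by ATP luminescence (CellTiter-Glo); Dm28c-Luc viability read by luciferase activity. IC50/IC90 by linear regression. Benznidazole positive and DMSO ≤1% negative controls.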

[2] = Cytotoxicity against African green monkey Vero cells assessed as reduction in cell viability by measuring ATP level after 72 hrs by Celltiter-Glo assay; type: cell-based; conditions: chlorocebus sabaeus
How it was run: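 Vero cells seeded at 1.5 × 10⁴ cells/well, exposed 24 h later to 1.95–500 µM compound for 72 h at 37 °C. Viability read as ATP luminescence (CellTiter-Glo). DMSO ≤1% as control. CC50 from linear regression; at least three independent assays in duplicate.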

[3] = system: Trypanosoma cruzi; assay: Trypanocidal activity against Trypanosoma cruzi Y strain bloodstream trypomastigotes isolated from infected Swiss webster mouse cardiac cells assessed as reduction in parasite viability after 24 hrs by Celltiter-Glo assay; type: functional, organism-based; how it was run: as §1
[4] = system: Trypanosoma cruzi; assay: Trypanocidal activity against intracellular amastigote stage of luciferase expressing Trypanosoma cruzi Dm28c infected in Vero cells assessed as reduction in parasite viability after 72 hrs in presence of luciferin by luciferase luminescence analysis
[5] = Selectivity index, ratio of CC50 for African green monkey Vero cells to IC50 for intracellular amastigote stage of luciferase expressing Trypanosoma cruzi Dm28c infected in Vero cells; type: toxicity, cell-based; conditions: read-out: Ratio CC50/IC50
[6] = Selectivity index, ratio of CC50 for African green monkey Vero cells to IC50 for luciferase expressing Trypanosoma cruzi Dm28c trypomastigotes isolated from infected Vero cells; type: toxicity; conditions: read-out: Ratio CC50/IC50
[7] = Selectivity index, ratio of CC50 for African green monkey Vero cells to IC50 for Trypanosoma cruzi Y strain bloodstream trypomastigotes isolated from infected Swiss webster mouse cardiac cells; type: toxicity; conditions: read-out: Ratio CC50/IC50
[8] = Cytotoxicity against mouse cardiomyocytes infected with intracellular amastigote stage of Trypanosoma cruzi Y strain assessed as reduction in cardiomyocyte viability after 72 hrs by Celltiter-Glo assay; type: cell-based, Cardiac Muscle Cell
How it was run: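 Primary heart muscle cells from 18-day mouse fetuses, dissociated with trypsin/collagenase II, grown in DMEM with 7% FBS, 2% chicken embryo extract, 1 mM L-glutamine, antibiotics, 37 °C, 5% CO₂. Plated at 5 × 10⁴ cells/well and treated 72 h. Viability read by ATP luminescence. CC50 from linear regression; DMSO ≤1% control; at least three independent assays in duplicate.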

[9] = molecular target: Cruzipain (Trypanosoma cruzi) (UniProt P25779); assay: Potency index, ratio of compound IC50 to E-64 IC50 for inhibition of Trypanosoma cruzi cruzipain
Sequence of Cruzipain (Trypanosoma cruzi) (P25779 123-467 limits assumed): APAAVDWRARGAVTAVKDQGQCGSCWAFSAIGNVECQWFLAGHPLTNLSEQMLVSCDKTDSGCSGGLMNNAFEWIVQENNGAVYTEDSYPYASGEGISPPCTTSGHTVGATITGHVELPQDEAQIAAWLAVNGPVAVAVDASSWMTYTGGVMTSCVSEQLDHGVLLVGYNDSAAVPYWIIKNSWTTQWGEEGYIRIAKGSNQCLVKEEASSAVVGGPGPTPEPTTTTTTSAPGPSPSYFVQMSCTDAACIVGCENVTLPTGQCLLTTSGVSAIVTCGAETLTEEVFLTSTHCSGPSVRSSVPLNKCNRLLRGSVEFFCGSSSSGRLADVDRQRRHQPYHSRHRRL

[10] = molecular target: T1, Cruzipain (Trypanosoma cruzi, UniProt P25779); assay: Inhibition of Trypanosoma cruzi cruzipain assessed as reduction in enzymatic activity using Z-FR-AMC fluorogenic peptide substrate incubated for 45 mins by spectrophotometry analysis
T1 sequence (P25779 whole entry): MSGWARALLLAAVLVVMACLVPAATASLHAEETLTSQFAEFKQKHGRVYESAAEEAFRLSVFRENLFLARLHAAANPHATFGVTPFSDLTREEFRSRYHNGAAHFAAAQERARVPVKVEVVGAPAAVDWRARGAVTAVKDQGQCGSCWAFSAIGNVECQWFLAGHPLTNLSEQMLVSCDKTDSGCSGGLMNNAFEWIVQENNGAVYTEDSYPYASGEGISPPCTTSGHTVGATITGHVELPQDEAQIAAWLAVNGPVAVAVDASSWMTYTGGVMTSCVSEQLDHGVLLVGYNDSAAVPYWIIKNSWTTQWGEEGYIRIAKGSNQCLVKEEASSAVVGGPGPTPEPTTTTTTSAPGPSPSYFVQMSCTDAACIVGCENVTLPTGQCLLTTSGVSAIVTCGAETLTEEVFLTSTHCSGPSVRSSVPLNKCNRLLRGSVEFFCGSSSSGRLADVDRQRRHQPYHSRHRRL
How it was run: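 Soluble trypomastigote protein extract (lysis in Tris pH 8.0/NaCl/glycerol/Triton X-100, 25,000 g supernatant) used as enzyme source. Incubated with 30 µM Z-FR-AMC in 10 mM sodium acetate pH 5.0 with 1 mM DTT, co-incubated with inhibitor concentrations, 45 min at 37 °C. AMC release read by fluorescence. Substrate self-degradation and DMSO ≤1% controls.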

[11] = system: Trypanosoma cruzi; assay: Trypanocidal activity against intracellular amastigote stage of Trypanosoma cruzi Y strain infected in Swiss webster cardiac cells assessed as reduction in parasite viability
[12] = system: Trypanosoma cruzi; assay: Potency index, ratio of compound IC90 to benznidazole IC90 for Trypanocidal activity against intracellular amastigote stage of luciferase expressing Trypanosoma cruzi Dm28c infected in Vero cells; type: functional
[13] = Selectivity index, ratio of CC50 for mouse cardiomyocyte infected with intracellular amastigote stage of Trypanosoma cruzi Y strain to IC50 for amastigote stage of Trypanosoma cruzi Y strain; type: toxicity, cell-based; conditions: read-out: Ratio CC50/IC50
[14] = molecular target: T1, Cruzipain; assay: Irreversible inhibition of Trypanosoma cruzi cruzipain

Row | Compound | IC50 [1] [µM] | IC90 [1] [µM] | CC50 at 72 h [2] [µM] | IC50 [3] [µM] | IC90 [3] [µM] | IC50 [4] [µM] | IC90 [4] [µM] | selectivity ratio [5] | selectivity ratio [6] | selectivity ratio [7] | CC50 at 72 h [8] [µM] | Ratio IC50 [9] | IC50 [10] [µM] | IC50 [11] [µM] | Ratio [12] | selectivity ratio [13] | IC50 [14] [µM]
1 | Nc1c(C2=NCCCN2)cnn1-c1ccccc1 | > 100 | > 100 | > 500 | > 100 | > 100 | > 100 | > 100 | – | – | – | – | – | – | – | – | – | –
2 | Nc1c(C2=NCCCN2)cnn1-c1cc(Cl)cc(Cl)c1 | > 100 | > 100 | > 500 | > 100 | > 100 | > 100 | > 100 | – | – | – | – | – | – | – | – | – | –
3 | Nc1c(C2=NCCCN2)cnn1-c1ccc(F)cc1 | > 100 | > 100 | > 500 | > 100 | > 100 | > 100 | > 100 | – | – | – | – | – | – | – | – | – | –
4 | Nc1c(C2=NCCCN2)cnn1-c1cccc(Br)c1 | > 100 | > 100 | > 500 | > 100 | > 100 | > 100 | > 100 | – | – | – | – | – | – | – | – | – | –
5 | Nc1c(C2=NCCCN2)cnn1-c1ccc(Cl)cc1 | > 100 | > 100 | > 500 | > 100 | > 100 | > 100 | > 100 | – | – | – | – | – | – | – | – | – | –
6 | Nc1c(C2=NCCN2)cnn1-c1cccc(Cl)c1 | 53.3 | 81.1 | > 500 | 31.3 | > 100 | 20.6 | 55 | > 24.3 | 9.4 | > 15.9 | – | – | – | – | – | – | –
7 | Nc1c(C2=NCCN2)cnn1-c1ccc(F)cc1 | > 100 | > 100 | > 500 | > 100 | > 100 | > 100 | > 100 | – | – | – | – | – | – | – | – | – | –
8 | Nc1c(C2=NCCN2)cnn1-c1ccc(Cl)c(Cl)c1 | 10.5 | 29 | 244 | 28.3 | > 100 | 13.6 | 30.5 | 17.9 | 23.3 | 8.6 | 412 | 60 | 180 | 12.7 | 4.4 | 32.4 | –
9 | Nc1c(C2=NCCCN2)cnn1-c1cccc(Cl)c1 | > 100 | > 100 | > 500 | > 100 | > 100 | > 100 | > 100 | – | – | – | – | – | – | – | – | – | –
10 | Nc1c(C2=NCCN2)cnn1-c1cccc(Br)c1 | > 100 | > 100 | 352 | 27.7 | > 100 | 67.4 | > 100 | 5.2 | – | 12.7 | – | – | – | – | – | – | –
11 | Nc1c(C2=NCCCN2)cnn1-c1ccc(Br)cc1 | > 100 | > 100 | > 500 | > 100 | > 100 | > 100 | > 100 | – | – | – | – | – | – | – | – | – | –
12 | Nc1c(C2=NCCN2)cnn1-c1ccc(Cl)cc1 | 78.9 | > 100 | > 500 | 84.2 | > 100 | > 100 | > 100 | – | > 6.3 | > 5.9 | – | – | – | – | – | – | –
13 | COc1ccc(-n2ncc(C3=NCCCN3)c2N)cc1 | > 100 | > 100 | > 500 | > 100 | > 100 | > 100 | > 100 | – | – | – | – | – | – | – | – | – | –
14 | CC(C)C[C@H](NC(=O)[C@@H]1O[C@H]1C(=O)O)C(=O)NCCCCN=C(N)N | – | – | – | – | – | – | – | – | – | – | – | – | – | – | – | – | 3
15 | Nc1c(C2=NCCN2)cnn1-c1ccc(Br)cc1 | > 100 | > 100 | > 500 | 52.3 | > 100 | 84.2 | > 100 | > 5.9 | – | > 9.5 | – | – | – | – | – | – | –
16 | O=C(Cn1ccnc1[N+](=O)[O-])NCc1ccccc1 [BENZNIDAZOLE] | 19.1 | 94.1 | > 500 | 23.3 | > 100 | 1.9 | 6.9 | > 263 | > 26.3 | > 21.4 | > 500 | – | – | 0.9 | – | > 555 | –
17 | Nc1c(C2=NCCN2)cnn1-c1cc(Cl)cc(Cl)c1 | 9.5 | 28.9 | 257 | 30.9 | > 100 | 16.5 | 29.9 | 15.6 | 27.1 | 8.3 | 379 | 8 | 24 | 12.5 | 4.4 | 30.3 | –
18 | Nc1c(C2=NCCCN2)cnn1-c1ccc(Cl)c(Cl)c1 | > 100 | > 100 | > 500 | > 100 | > 100 | > 100 | > 100 | – | – | – | – | – | – | – | – | – | –
19 | COc1ccc(-n2ncc(C3=NCCN3)c2N)cc1 | > 100 | > 100 | > 500 | > 100 | > 100 | 63.4 | > 100 | > 7.9 | – | – | – | – | – | – | – | – | –
20 | Nc1c(C2=NCCN2)cnn1-c1ccccc1 | > 100 | > 100 | > 500 | > 100 | > 100 | 84.2 | > 100 | > 5.9 | – | – | – | – | – | – | – | – | –
